What all share (format): functional
Assay [1] has as its system Nakaseomyces glabratus. Briefly: Ratio of voriconazole MIC80 to compound MIC80 for Candida glabrata.
Assay [2] deals with Nakaseomyces glabratus. Put plainly: Ratio of itraconazole MIC80 to compound MIC80 for Candida glabrata.
Assay [3] concerns Trichophyton rubrum. Put plainly: Antimicrobial activity against Trichophyton rubrum by broth microdilution method.
For assay [4], the system named is Nakaseomyces glabratus. Briefly: Ratio of fluconazole MIC80 to compound MIC80 for Candida glabrata.
Assay [5] deals with Candida albicans. Briefly: Antimicrobial activity against Candida albicans SC5314 after 24 hrs by broth microdilution method. As to conditions: SC5314, 24 h. The procedure, abridged: (§1)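 Broth microdilution in 96-well plates following NCCLS methods. Compounds were dissolved in DMSO, serially diluted in growth medium, inoculated and incubated at 35°C. MIC read at 24 h for Candida albicans and at 72 h for Cryptococcus neoformans. MIC80 is the first well with about 80% less growth than the drug-free well. Values are means of three replicate tests.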

Assay [6] relates to Nannizzia gypsea. Briefly: Antimicrobial activity against Microsporum gypseum by broth microdilution method.
Assay [7] deals with Candida parapsilosis. Briefly: Antimicrobial activity against Candida parapsilosis by broth microdilution method. As to conditions: Lodderomyces parapsilosis.
Assay [8] concerns Nakaseomyces glabratus. Briefly: Antimicrobial activity against Candida glabrata by broth microdilution method.
Assay [9] deals with Aspergillus fumigatus. Briefly: Antimicrobial activity against Aspergillus fumigatus by broth microdilution method.
Assay [10] concerns Candida albicans. Briefly: Antimicrobial activity against Candida albicans Y0109 after 24 hrs by broth microdilution method. As to conditions: Y0109, 24 h. In a few lines: as §1
Assay [11] concerns Cryptococcus neoformans. Put plainly: Antimicrobial activity against Cryptococcus neoformans after 72 hrs by broth microdilution method. In a few lines: as §1
Assay [12] concerns Nakaseomyces glabratus. Briefly: Ratio of ketoconazole MIC80 to compound MIC80 for Candida glabrata.
Assay [13] deals with Candida albicans. Briefly: Ratio of voriconazole MIC80 to compound MIC80 for Candida albicans SC5314.
Assay [14] concerns Candida albicans. Put plainly: Ratio of itraconazole MIC80 to compound MIC80 for Candida albicans SC5314.

The structures appear in SMILES notation. Converted amounts (≈) assume the structure as drawn.

`OC(CN1CCN(CCCSc2nnc(-c3cccc(Br)c3)o2)CC1)(Cn1cncn1)c1ccc(F)cc1F` (configuration not stated): the Ratio in [1] came out at 16; in assay [2], 32; in assay [4] it was 256; in assay [12] it was 2051. In addition, the MIC80 in assay [3] was 0.25 µg/mL (≈ 0.403 µM); in assay [5], 0.0625 µg/mL (≈ 0.101 µM); in assay [6] it was 1 µg/mL (≈ 1.61 µM); in assay [7], 0.25 µg/mL (≈ 0.403 µM); in assay [8], 0.0039 µg/mL (≈ 0.00629 µM); in [9], above 64 µg/mL. Moreover, the MIC80 in assay [10] was determined as 0.0625 µg/mL (≈ 0.101 µM); in assay [11], 0.25 µg/mL (≈ 0.403 µM).

As for `OC(CN1CCN(CCCSc2nnc(-c3cccc(F)c3)o2)CC1)(Cn1cncn1)c1ccc(F)cc1F` (configuration not stated), the Ratio in assay [13] came to 16; in assay [14], 64. Further, the MIC80 is 0.0625 µg/mL (≈ 0.112 µM) in assay [3]; 0.0039 µg/mL (≈ 0.00697 µM) in assay [5]; 1 µg/mL (≈ 1.79 µM) in assay [6]; 0.25 µg/mL (≈ 0.447 µM) in assay [7]; 0.0625 µg/mL (≈ 0.112 µM) in assay [8]; above 64 µg/mL in [9]. The MIC80 in assay [10] and in assay [11] was 0.0625 µg/mL (≈ 0.112 µM) each time.

The values above are taken from ChEMBL document CHEMBL3098071, “Synthesis and evaluation of novel azoles as potent antifungal agents” (2014).
